Measured values reported in ChEMBL document CHEMBL2150931, “Design, synthesis, and biological activity of a novel series of human sirtuin-2-selective inhibitors” (J Med Chem, 2012).
Activity calls are given as the source filed them. The calls are words filed in the database; no cut-off is given here.

Tests used:
Histone deacetylase 11 = target: T1, Histone deacetylase 11 (Homo sapiens, UniProt Q96DB2); assay: Inhibition of HDAC11
T1 sequence (Q96DB2 whole entry): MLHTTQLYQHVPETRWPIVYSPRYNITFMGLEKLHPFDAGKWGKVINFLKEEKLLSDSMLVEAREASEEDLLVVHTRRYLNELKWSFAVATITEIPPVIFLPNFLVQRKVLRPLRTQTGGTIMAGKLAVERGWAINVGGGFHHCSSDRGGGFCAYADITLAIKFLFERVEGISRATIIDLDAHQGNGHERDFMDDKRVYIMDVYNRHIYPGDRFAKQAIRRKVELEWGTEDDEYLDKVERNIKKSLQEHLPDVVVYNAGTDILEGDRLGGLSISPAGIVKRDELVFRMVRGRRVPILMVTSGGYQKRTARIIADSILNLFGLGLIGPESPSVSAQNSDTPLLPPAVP

[1] = target: T2, Protein deacetylase HDAC6 (Homo sapiens, UniProt Q9UBN7); assay: Inhibition of HDAC6
T2 sequence (Q9UBN7 whole entry): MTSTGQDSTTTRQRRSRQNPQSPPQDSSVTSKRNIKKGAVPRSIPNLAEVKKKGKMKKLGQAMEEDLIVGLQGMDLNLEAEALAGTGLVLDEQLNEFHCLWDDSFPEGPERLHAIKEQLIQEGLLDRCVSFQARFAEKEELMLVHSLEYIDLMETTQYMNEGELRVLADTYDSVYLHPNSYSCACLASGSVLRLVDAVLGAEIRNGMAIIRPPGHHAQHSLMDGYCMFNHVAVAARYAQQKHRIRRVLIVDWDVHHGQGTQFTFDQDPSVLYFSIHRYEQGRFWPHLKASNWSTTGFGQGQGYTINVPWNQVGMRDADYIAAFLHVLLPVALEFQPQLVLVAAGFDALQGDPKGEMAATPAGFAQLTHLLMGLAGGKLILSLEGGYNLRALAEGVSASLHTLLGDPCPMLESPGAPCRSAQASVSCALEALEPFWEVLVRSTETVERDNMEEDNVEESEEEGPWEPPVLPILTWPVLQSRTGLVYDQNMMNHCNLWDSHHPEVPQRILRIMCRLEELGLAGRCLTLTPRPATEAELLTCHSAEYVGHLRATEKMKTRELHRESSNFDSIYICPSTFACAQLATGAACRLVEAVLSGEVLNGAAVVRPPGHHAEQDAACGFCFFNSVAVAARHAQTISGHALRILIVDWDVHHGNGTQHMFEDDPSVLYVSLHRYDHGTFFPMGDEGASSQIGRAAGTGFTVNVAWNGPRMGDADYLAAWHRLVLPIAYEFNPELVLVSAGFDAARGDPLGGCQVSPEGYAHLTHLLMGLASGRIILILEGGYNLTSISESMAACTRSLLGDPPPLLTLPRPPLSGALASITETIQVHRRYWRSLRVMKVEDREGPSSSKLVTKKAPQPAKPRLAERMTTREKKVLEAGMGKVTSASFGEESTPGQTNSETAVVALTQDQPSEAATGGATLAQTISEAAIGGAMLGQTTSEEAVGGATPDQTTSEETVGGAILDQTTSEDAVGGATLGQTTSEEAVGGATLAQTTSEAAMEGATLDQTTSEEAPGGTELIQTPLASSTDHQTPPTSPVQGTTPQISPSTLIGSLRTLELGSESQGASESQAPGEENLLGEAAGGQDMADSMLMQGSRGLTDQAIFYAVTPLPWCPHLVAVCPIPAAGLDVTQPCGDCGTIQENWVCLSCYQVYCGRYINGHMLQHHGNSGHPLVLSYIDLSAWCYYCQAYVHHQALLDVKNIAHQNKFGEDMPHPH

[2] = target: T3, NAD-dependent protein deacetylase sirtuin-1 (Homo sapiens) (UniProt Q96EB6); assay: Inhibition of SIRT1 in human HCT116 cells assessed as increase in acetylated p53 at 1 to 10 uM after 8 hrs by Western blot analysis; type: cell-based; details: HCT-116
T3 sequence (whole entry): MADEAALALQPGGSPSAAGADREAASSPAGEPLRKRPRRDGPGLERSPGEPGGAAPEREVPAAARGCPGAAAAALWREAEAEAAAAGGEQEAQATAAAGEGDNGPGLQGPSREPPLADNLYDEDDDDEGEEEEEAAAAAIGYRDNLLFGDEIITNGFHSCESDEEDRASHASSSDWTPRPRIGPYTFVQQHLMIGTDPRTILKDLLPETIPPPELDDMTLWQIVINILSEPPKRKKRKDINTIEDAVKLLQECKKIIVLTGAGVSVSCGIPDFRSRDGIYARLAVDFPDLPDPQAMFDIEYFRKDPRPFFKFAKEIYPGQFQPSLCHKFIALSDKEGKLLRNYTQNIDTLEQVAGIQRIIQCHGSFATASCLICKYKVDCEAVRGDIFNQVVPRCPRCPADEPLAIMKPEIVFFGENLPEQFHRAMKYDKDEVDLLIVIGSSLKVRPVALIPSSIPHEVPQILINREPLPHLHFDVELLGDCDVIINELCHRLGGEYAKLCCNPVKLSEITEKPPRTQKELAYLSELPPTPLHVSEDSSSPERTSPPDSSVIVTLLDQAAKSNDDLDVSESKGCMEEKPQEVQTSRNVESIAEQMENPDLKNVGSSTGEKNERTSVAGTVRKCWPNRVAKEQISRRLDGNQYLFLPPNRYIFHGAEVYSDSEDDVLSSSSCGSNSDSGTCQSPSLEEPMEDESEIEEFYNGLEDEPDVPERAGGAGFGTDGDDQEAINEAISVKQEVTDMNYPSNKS
Outline: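 HCT116 cells grown in McCoy's 5A with 10% FBS. 5×10⁵ cells exposed 8 h to compound at 1 or 10 μM, alongside 20 μM etoposide. SDS lysates equalized by Bradford assay and run on 15% SDS-PAGE, then blotted onto nitrocellulose. Blots probed overnight at 4 °C for acetyl-p53, p53, acetyl-α-tubulin and α-tubulin, and detected by ECL. Signal given as acetylated/total protein ratio.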

IC50 (Histone deacetylase 11): > 30 µM
IC50 [1]: > 30 µM
inhibition [2]: inactive
Compound: NC(=O)c1ccccc1Nc1cccc(OCCc2ccccc2)c1
